Paper PMC2920133 (Biochemistry, 2010)
Substitutions are numbered along the chain they refer to. Read-outs that look alike come from different tables or passages of the source.

Key:
ArsD109-ArsA = ArsD109-ArsA (Escherichia coli, UniProt P08690+P46003, DEL110-120); assay: Metalloid transfer assay on amylose column; type: biochemical; conditions: 5 mM nucleotide
[1] = biological target: ArsD109 V17W single-tryptophan derivative (Escherichia coli, UniProt P46003, V17W/W35Y/W97Y); type: binding; conditions: for fluorescence quenching: high concentrations: 5 mM As(III) or 0.1 mM Sb(III) (Figure 2B)
[2] = thiolate of GS^−1; cited from earlier work
[3] = biological target: ArsD109 T15W single-tryptophan derivative (Escherichia coli, UniProt P46003, T15W/W35Y/W97Y); assay: Intrinsic tryptophan fluorescence quenching, metalloid binding to T15W; conditions: for fluorescence quenching: high concentrations: 5 mM As(III) or 0.1 mM Sb(III) (Figure 2B)
ArsD109 C13G/T15W = biological target: T1, ArsD109 C13G/T15W (Escherichia coli, UniProt P46003, C13G/T15W/W35Y/W97Y); assay: Intrinsic tryptophan fluorescence quenching, As; type: binding
T1 sequence (P46003 1-109 C13G/T15W/W35Y/W97Y): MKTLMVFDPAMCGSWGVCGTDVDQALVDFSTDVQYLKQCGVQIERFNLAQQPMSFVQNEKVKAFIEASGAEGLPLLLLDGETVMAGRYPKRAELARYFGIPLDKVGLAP
In short: (§1)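 N-terminal His6 ArsD109 (W35/97Y, T15W, plus single Cys→Gly) expressed in BL21(DE3) with 0.3 mM IPTG for 3 h. Used at 1 μM in 50 mM MOPS-KOH pH 7.5 with 0.25 mM EDTA, room temperature. Sodium arsenite titrated. Quenching rate k_obs (ex 295 nm, em 345 nm) fitted per arsenite concentration; k_obs = k_off + k_on[As(III)], and Kd = k_off/k_on.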

ArsD109 C12G/T15W = biological target: T2, ArsD109 C12G/T15W (Escherichia coli, UniProt P46003, C12G/T15W/W35Y/W97Y); assay: Intrinsic tryptophan fluorescence quenching, As; type: binding
T2 sequence (P46003 1-109 C12G/T15W/W35Y/W97Y): T1 sequence (P46003 1-109 C13G/T15W/W35Y/W97Y) with C12G, G13C
In short: as §1

[4] = system: single-tryptophan derivatives of ArsD109; type: binding, Escherichia coli; conditions: 1 μM protein mixed with equimolar As(III), absence of added thiols
In short: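 Single-tryptophan ArsD109 (N-terminal His6, W35/97Y background carrying T15W or V17W), expressed in E. coli BL21(DE3). Protein at 1 μM in 50 mM MOPS-KOH pH 7.5 with 0.25 mM EDTA, room temperature, no thiol added. Sodium arsenite added from concentrated stock. Trp fluorescence (ex 295 nm, em 345 nm) followed over time and corrected for dilution.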

ArsD109 C18G/T15W = biological target: T3, ArsD109 C18G/T15W (Escherichia coli, UniProt P46003, C18G/T15W/W35Y/W97Y); assay: Intrinsic tryptophan fluorescence quenching, As; type: binding
T3 sequence (P46003 1-109 T15W/C18G/W35Y/W97Y): T1 sequence (P46003 1-109 C13G/T15W/W35Y/W97Y) with G13C, C18G
In short: as §1

ArsA ATPase = ArsA ATPase (Escherichia coli, UniProt P08690); assay: Coupled ATPase assay, metalloid-stimulated ArsA activity; type: biochemical; conditions: DMSA titration
[5] = additive 5 mM, 50 μM sodium arsenite, pH 7.5
[6] = quenching of T15W fluorescence, retains Cys12 and Cys18
[7] = quenching of T15W fluorescence, retains Cys13 and Cys18
[8] = quenching of T15W fluorescence, retains Cys12 and Cys13

Nc1ncnc2c1ncn2[C@@H]1O[C@H](COP(=O)(O)OP(=O)([O-])OP(=O)([O-])O)[C@@H](O)[C@H]1O.[Mg+2] [MgATP]
transfer of As(III) from MBP-ArsD109 to ArsA (ArsD109-ArsA; 4 °C): almost no As(III) eluted with ArsA
transfer of As(III) from MBP-ArsD109 to ArsA (ArsD109-ArsA; room temperature): nearly all of the As(III) eluted in the ArsA-containing fractions

OCCS [β-mercaptoethanol]
effect of additive on rate of fluorescence quenching by As(III) [1, 5]: increased the rate of quenching

N[C@@H](CCC(=O)N[C@@H](CS)C(=O)NCC(=O)O)C(=O)O [GSH, reduced glutathione]
pKa [2]: 8.7
acceleration of rate of As(III) fluorescence quenching ([1]; 5 mM GSH, 50 μM sodium arsenite, 1 μM V17W, pH 7.5): 10 fold
rate of As(III) fluorescence quenching with additive ([1]; 5 mM GSH, 50 μM sodium arsenite, pH ≥8): too fast to measure accurately
effect of additive on rate of fluorescence quenching by As(III) ([1]; additive 0.2 mM, 50 μM sodium arsenite, pH 7.5): had little effect
effect of additive on rate of fluorescence quenching by As(III) [1, 5]: increased the rate substantially

O.O.O.O=C([O-])[C@H]([O-])[C@@H]([O-])C(=O)[O-].O=C([O-])[C@H]([O-])[C@@H]([O-])C(=O)[O-].[K+].[K+].[Sb+3].[Sb+3] [Sb(III), potassium antimonyl tartrate]
fluorescence quenching [3]: approximately 50%
fluorescence quenching in the absence of added monothiols ([1]; 2.5 μM, pH 7.5): rapidly quenched fluorescence
fluorescence quenching [1]: approximately 50%

Nc1ncnc2c1ncn2[C@@H]1O[C@H](COP(=O)([O-])OP(=O)([O-])O)[C@@H](O)[C@H]1O.[Mg+2] [MgADP]
transfer of As(III) from MBP-ArsD109 to ArsA (ArsD109-ArsA; room temperature): As(III) eluted with MBP-ArsD109 and not with ArsA

Nc1ncnc2c1ncn2[C@@H]1O[C@H](CO[P@](=O)(O)O[P@](=O)(O)O[P@@](=O)(O)S)[C@@H](O)[C@H]1O [MgATP-γ-S]
transfer of As(III) from MBP-ArsD109 to ArsA (ArsD109-ArsA; room temperature): did not promote transfer

O=[As][O-].[Na+] [As(III), sodium arsenite]
Kd (ArsD109 C13G/T15W; calculated from koff/kon): 68 ± 6 µM
koff (ArsD109 C13G/T15W; [6]): (2.7 ±0.1) × 10^−3 s^−1
kon (ArsD109 C13G/T15W; [6]): (4 ±0.2) × 10^−5 s^−1 μM^−1
Kd (ArsD109 C12G/T15W; calculated from koff/kon): 48 ± 3 µM
koff (ArsD109 C12G/T15W; [7]): (2.4 ± 0.1) × 10^−3 s^−1
kon (ArsD109 C12G/T15W; [7]): (5 ± 0.1) × 10^−5 s^−1 μM^−1
time to attain a steady-state level of fluorescence [4]: more than 2 h
koff ([3]; As(III) concentration dependence of fluorescence quenching, no added thiols): (3 ± 1) × 10^−4 s^−1
Kd ([3]; calculated from koff/kon): 1.5 ± 0.5 µM
fluorescence quenching [3]: approximately 50%
rate of fluorescence quenching at pH 9 relative to pH 7 ([1]; 50 μM sodium arsenite, 1 μM V17W, absence of GSH): ~ 10 fold
fluorescence change in the absence of GSH ([1]; 50 μM sodium arsenite, pH 7.5): decreased very slowly
fluorescence quenching [1]: approximately 50%
Kd ([1]; read-out: Kd (binding affinity), calculated from koff/kon): 2 ± 1 µM
Kd (ArsD109 C18G/T15W; calculated from koff/kon): 28 ± 3 µM
koff (ArsD109 C18G/T15W; [8]): (1.4 ± 0.1) × 10^−3 s^−1
kon (ArsD109 C18G/T15W; [8]): (5 ± 0.1) × 10^−5 s^−1 μM^−1

N[C@@H](CS)C(=O)O [L-cysteine]
effect of additive on rate of fluorescence quenching by As(III) [1, 5]: increased the rate of quenching

O=C(O)CCP(CCC(=O)O)CCC(=O)O [TCEP, tris(2-carboxyethyl)phosphine]
effect of additive on rate of fluorescence quenching by As(III) [1, 5]: did not increase the rate of quenching

O=C(O)[C@@H](S)[C@@H](S)C(=O)O [DMSA, dimercaptosuccinic acid]
effect on basal activity of ArsA (ArsA ATPase; 0.3 μM ArsA alone): did not affect
effect on As(III)-stimulated rate of ArsA activity (ArsA ATPase; 0.3 μM ArsA, 0.5 mM sodium arsenite): inhibited
